Measured values of several laboratories.
Each line is one published result; the experiments were not run side by side.
Target: Tyrosine-protein kinase ABL2 (ABL2, Homo sapiens, UniProt P42684)

CN(C)c1ncc(F)c(-c2cnn3ncccc23)n1 — remaining binding (binding; 1 µM): 100%
COc1cc2ncnc(Nc3ccc(F)c(Cl)c3)c2cc1OCCCN1CCOCC1 — remaining binding (cell-free assay; competition with immobilised ligand; 0.1 µM): 100%
C[C@@H](c1ccc(-n2cnc3c(N)ncnc32)cc1)N1CCc2nn(C)c(Cc3ccccc3)c2C1=O — remaining binding (binding; competition with immobilised ligand; 0.1 µM): 76%
CS(=O)(=O)CCNCc1ccc(-c2ccc3ncnc(Nc4ccc(OCc5cccc(F)c5)c(Cl)c4)c3c2)o1 — remaining binding (cell-free assay; competition with immobilised ligand; 0.1 µM): 99%
N#CC1(c2ccccn2)CCN(Cc2cc(C(=O)N3CCCC3)c(=O)n3ccccc23)CC1 — remaining binding (cell-free assay; competition with immobilised ligand; 1 µM): 100%
Cc1c(-c2ccccc2)oc2c(C(=O)OCCN3CCCCC3)cccc2c1=O — remaining binding (cell-free assay; competition with immobilised ligand; 0.1 µM): 100%
C[C@@H]1CCN(c2nccc(-c3cnn4ncccc34)n2)C1 — remaining binding (binding; 1 µM): 76%
COCCOc1nc(-c2ccc(Cl)nc2)nc2c1CN(C(=O)c1ncn3ccccc13)CC2 — remaining binding (cell-free assay; competition with immobilised ligand; 0.1 µM): 100%
O=C(c1ccc(Nc2ncc(Cl)c(-c3ccc(Cl)s3)n2)cc1)N1CCC(N2CCCC2)CC1 — remaining binding (binding; competition with immobilised ligand; 1 µM): 56%
O=C(Nc1cccnn1)N1CC(C/C=C/c2cncc(Oc3ccc(C(F)(F)F)cn3)n2)C1 — remaining binding (cell-free assay; competition with immobilised ligand; 1 µM): 100%
CN(CCCC(F)(F)F)c1nccc(-c2cnn3ncccc23)n1 — remaining binding (binding; 1 µM): 93%
CN1CC[C@H](c2c(O)cc(O)c3c(=O)cc(-c4ccccc4Cl)oc23)[C@H](O)C1 — remaining binding (cell-free assay; competition with immobilised ligand; 10 µM): 80%
CO[C@@H](C)c1c(Nc2ccc([C@H](N(C)C(=O)C3CCS(=O)(=O)CC3)C(F)(F)F)cc2)cnc2cc(Cl)nn12 — remaining binding (cell-free assay; competition with immobilised ligand; 1 µM): 85%
CCN(CC)CCNC(=O)c1c(C)[nH]c(/C=C2\C(=O)Nc3ccc(F)cc32)c1C — remaining binding (cell-free assay; competition with immobilised ligand; 10 µM): 51%
CCN1CCN(Cc2ccc(C(=O)Nc3ccc(C)c(Oc4ccc5c(c4)CC(=O)N5)c3)cc2C(F)(F)F)CC1 — remaining binding (binding; competition with immobilised ligand; 1 µM): 20%
CC1CCCN1c1nccc(-c2cnn3ncccc23)n1 (centres unmarked) — remaining binding (binding; 1 µM): 100%
CC(C)(O)c1cncc(-c2nc3ccc(F)cc3n2C2CC2)c1 — remaining binding (cell-free assay; competition with immobilised ligand; 1 µM): 100%
C=CC(=O)N1CCC(C(=O)NCC(=O)N2CCN(c3nc(-c4cnc(N)nc4C(F)F)nc(N4CCOCC4)n3)CC2)CC1 — remaining binding (binding; competition with immobilised ligand; 1 µM): 91%
O=C(NCCCC1CCCCC1)c1ccc(CNC(=O)c2cnn(-c3ccccc3)c2C(F)(F)F)cc1 — remaining binding (cell-free assay; competition with immobilised ligand; 0.1 µM): 87%
CNC(=O)[C@@H]1CC[C@@H](n2c(-c3ccc4cnccc4c3)nc3ccc(C(=O)NCc4cccc(C(N)=O)c4)cc32)C1 — remaining binding (binding; competition with immobilised ligand; 1 µM): 98%
